Source: ChEMBL document CHEMBL2346519, “Substituted indolin-2-ones as p90 ribosomal S6 protein kinase 2 (RSK2) inhibitors: Molecular docking simulation and structure-activity relationship analysis” (Bioorg Med Chem, 2013)

How the values were obtained:
[1] = target: T1, Ribosomal protein S6 kinase alpha-3 (Homo sapiens, UniProt P51812); assay: Inhibition of RSK2 (unknown origin) using AKRRRLSSLRA as substrate at 10 uM after 60 mins by fluorescence assay relative to control
PC-3 [2] = assay: Cytotoxicity against human PC3 cells assessed as growth inhibition at 100 uM after 48 hrs by MTT assay relative to control; assay type: functional; details: PC-3, 48 h, read-out: GI
Outline: (§1)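 Single-concentration screen at 100 µM by 48 h MTT. MCF-7 cells were grown in DMEM plus 10% FBS and PC 3 cells in F-12K, 5 × 10^3 cells per well. After 4 h with MTT at 37 °C, formazan was dissolved in DMSO and absorbance read at 570 nm. Percent inhibition is reported.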

[3] = target: T1, Ribosomal protein S6 kinase alpha-3; assay: Inhibition of RSK2 (unknown origin) using AKRRRLSSLRA as substrate after 60 mins by fluorescence assay
MCF7 [4] = assay: Cytotoxicity against human MCF7 cells assessed as growth inhibition at 100 uM after 48 hrs by MTT assay relative to control; assay type: functional; details: MCF7, 48 h, read-out: GI; outline: as §1
MCF7 [5] = assay: Cytotoxicity against human MCF7 cells assessed as growth inhibition after 48 hrs by MTT assay; assay type: functional, cell-based; details: MCF7, 48 h
Outline: (§2)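 MCF-7 cells grown in DMEM plus 10% FBS and PC 3 cells in F-12K, both seeded at 5 × 10^3 per well. Cells were exposed to compounds at various concentrations for 48 h. MTT was then added for 4 h at 37 °C in 5% CO2, formazan was dissolved in DMSO, and absorbance was read at 570 nm. IC50 was taken from inhibition curves of three independent experiments and measured only where inhibition at 100 µM exceeded 50%.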

[6] = target: T1, Ribosomal protein S6 kinase alpha-3; assay: Inhibition of RSK2 (unknown origin)
PC-3 [7] = assay: Cytotoxicity against human PC3 cells assessed as growth inhibition after 48 hrs by MTT assay; assay type: functional, cell-based; details: PC-3, 48 h; outline: as §2

T1 sequence (P51812 whole entry): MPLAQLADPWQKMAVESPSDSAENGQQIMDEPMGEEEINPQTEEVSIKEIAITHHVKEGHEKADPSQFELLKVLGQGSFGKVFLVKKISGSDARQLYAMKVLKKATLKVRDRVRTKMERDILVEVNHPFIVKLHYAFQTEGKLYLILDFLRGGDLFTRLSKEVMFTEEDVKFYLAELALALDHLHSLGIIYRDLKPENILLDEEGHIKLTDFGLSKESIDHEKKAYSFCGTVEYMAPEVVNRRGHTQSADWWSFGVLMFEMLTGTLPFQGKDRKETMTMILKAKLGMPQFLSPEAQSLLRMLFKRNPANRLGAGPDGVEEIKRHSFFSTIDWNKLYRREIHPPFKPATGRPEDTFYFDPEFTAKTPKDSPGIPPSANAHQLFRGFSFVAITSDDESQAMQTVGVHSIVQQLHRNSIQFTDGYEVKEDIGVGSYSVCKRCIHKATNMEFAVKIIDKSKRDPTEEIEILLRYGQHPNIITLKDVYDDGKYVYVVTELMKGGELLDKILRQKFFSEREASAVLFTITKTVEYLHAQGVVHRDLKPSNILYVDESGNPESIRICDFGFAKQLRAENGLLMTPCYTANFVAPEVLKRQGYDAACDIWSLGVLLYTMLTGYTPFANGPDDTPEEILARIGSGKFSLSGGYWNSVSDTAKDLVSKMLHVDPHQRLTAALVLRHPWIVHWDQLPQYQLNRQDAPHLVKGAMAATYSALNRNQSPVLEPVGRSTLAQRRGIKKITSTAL

Row | inhibition [1] [%] | Compound | also measured
1 | < 10 | O=C1Nc2ccc(Cl)cc2/C1=C/c1c[nH]nc1-c1ccc(Cl)cc1 | –
2 | 16.8 | O=C1Nc2ccccc2/C1=C/c1ccc(-c2ccccc2Cl)o1 | –
3 | 17.1 | O=C1Nc2ccc(F)cc2/C1=C/c1ccc(-c2ccccc2Cl)o1 | –
4 | 50.1 | CCc1cccc2c1NC(=O)/C2=C1\SC(=S)NC1=O | inhibition of growth at 100 µM (PC-3 [2]): 40.9%; IC50 [3]: 17 µM; inhibition of growth at 100 µM (MCF7 [4]): 16%
5 | 41.1 | CC(=O)NN1C(=O)/C(=C2/C(=O)Nc3ccc(C)cc32)SC1=S | –
6 | < 10 | CCn1c(/C=C2\C(=O)Nc3ccccc32)nc2ccccc2c1=O | –
7 | 69.6 | O=C1Nc2ccccc2/C1=C/c1ccco1 | IC50 (MCF7 [5]): 30.1 µM; inhibition of growth at 100 µM (PC-3 [2]): < 10%; IC50 [6]: 7.76 µM; IC50 [3]: 3.47 µM
8 | < 10 | O=C1Nc2ccc(F)cc2/C1=C/c1c[nH]nc1-c1ccc(F)cc1 | –
9 | 22.3 | O=C1Nc2ccc(Br)cc2/C1=C/c1ccc(-c2ccccc2Cl)o1 | –
10 | 13.4 | COc1ccc(-n2c(/C=C3\C(=O)Nc4ccccc43)nc3ccc(I)cc3c2=O)cc1 | –
11 | < 10 | O=C1Nc2ccc(Cl)cc2/C1=C/c1ccc(-c2cccc(Br)c2)o1 | –
12 | < 10 | O=C1Nc2ccc(Br)cc2/C1=C/c1c[nH]nc1-c1ccc(F)cc1 | –
13 | 29.8 | O=C1Nc2ccc([N+](=O)[O-])cc2/C1=C\c1ccco1 | –
14 | 18.4 | N=C1NC(=O)/C(=C2/C(=O)Nc3cc(Cl)ccc32)S1 | –
15 | 33.6 | O=C1Nc2ccc(Br)cc2/C1=C/c1c[nH]nc1-c1ccccc1 | –
16 | 33.2 | O=C1Nc2ccc(Cl)cc2/C1=C/c1c[nH]nc1-c1ccccc1 | –
17 | 44.5 | O=C1Nc2ccc(Cl)cc2/C1=C/c1c[nH]nc1-c1ccc(F)cc1 | –
18 | 21.9 | O=C1Nc2ccccc2/C1=C/c1ccc(-c2cccc(Br)c2)o1 | –
19 | – | Cn1cc(C2=C(c3cn(CCCSC(=N)N)c4ccccc34)C(=O)NC2=O)c2ccccc21 [BISINDOLYLMALEIMIDE IX] | IC50 (PC-3 [7]): 1.74 µM
20 | 100 | Nc1ccc2c(c1)/C(=C\c1ccco1)C(=O)N2 | IC50 (MCF7 [5]): 15.5 µM; inhibition of growth at 100 µM (PC-3 [2]): < 10%; IC50 [3]: 2.49 µM

Row | inhibition [1] [%] | Compound | also measured
21 | 16.5 | O=C1Nc2ccccc2/C1=C/c1ccc(CN2C(=O)c3ccccc3C2=O)o1 | –
22 | 25.6 | COc1ccc2c(c1)/C(=C\c1ccco1)C(=O)N2 | –
23 | 32.1 | O=C1Nc2ccc(Cl)cc2/C1=C/c1ccc(-c2ccccc2Cl)o1 | –
24 | 38.6 | O=C1Nc2ccccc2/C1=C/c1c[nH]nc1-c1ccc(F)cc1 | –
25 | 26.3 | O=C1Nc2ccc(F)cc2/C1=C/c1ccc(-c2cccc(Br)c2)o1 | –
26 | 11.5 | O=C1Nc2ccc(Br)cc2/C1=N/NC(=O)c1ccco1 | –
27 | < 10 | O=C1Nc2ccc(Cl)cc2/C1=C1/S/C(=N\c2ccccc2)N(c2ccccc2)C1=O | –
28 | < 10 | CCc1ccc2c(c1)/C(=N\NC(=O)CSc1ccc(Cl)cc1)C(=O)N2 | –
29 | < 10 | O=C1Nc2ccccc2/C1=C/c1ccc(-c2c(Cl)cc(C(F)(F)F)cc2Cl)o1 | –
30 | 78.4 | O=C1Nc2ccc(F)cc2/C1=C/c1c[nH]nc1-c1ccccc1 | inhibition of growth at 100 µM (PC-3 [2]): < 10%; IC50 [3]: 8.59 µM; inhibition of growth at 100 µM (MCF7 [4]): < 10%
31 | 39.6 | Cc1c(Cl)ccc2c1NC(=O)/C2=C1\SC(=S)NC1=O | –
32 | 92.4 | Cc1cccc2c1NC(=O)/C2=C1\SC(=S)NC1=O | inhibition of growth at 100 µM (PC-3 [2]): < 10%; IC50 [3]: 1.68 µM; inhibition of growth at 100 µM (MCF7 [4]): 41.5%
33 | < 10 | NC(=O)c1ccc(/N=C2/C(=O)Nc3ccccc32)cc1 | –
34 | 30.1 | Cc1ccc(N/N=C2/C(=O)Nc3ccc(F)cc32)cc1 | –
35 | 84.8 | O=C1Nc2ccc(Cl)cc2/C1=C\c1ccco1 | IC50 (MCF7 [5]): 14.7 µM; IC50 (PC-3 [7]): 23.9 µM; IC50 [3]: 2.02 µM
36 | < 10 | O=C1Nc2ccc(Br)cc2/C1=C/c1ccc(-c2cccc(Br)c2)o1 | –
37 | 87.3 | O=C1Nc2ccc(Br)cc2/C1=C\c1ccco1 | IC50 (MCF7 [5]): 9.84 µM; IC50 (PC-3 [7]): 16.9 µM; IC50 [3]: 1.51 µM
38 | < 10 | O=C1Nc2ccccc2/C1=N/N=C1\CCCc2c1[nH]c1ccc(Cl)cc21 | –
39 | 79.5 | O=C1Nc2ccccc2/C1=C/c1c[nH]nc1-c1ccccc1 | IC50 (MCF7 [5]): 8.55 µM; IC50 (PC-3 [7]): 6.19 µM; IC50 [3]: 2.72 µM
40 | < 10 | O=C1Nc2ccc(Br)cc2/C1=N/NC(=O)c1ccc2c(c1)OCO2 | –
